As usually defined, the Ki is the equilibrium dissociation constant of an inhibitor or competing ligand from its target. For orientation: IC50 means the midpoint of a concentration-inhibition curve. The low end stands for higher potency, the high end for lower potency. Broadly, the bioavailability is dose-corrected exposure relative to a reference, in per cent. The term Vd denotes a proportionality between amount in the body and measured concentration, not a real space. A higher Vd goes with wide distribution into tissue. As a reminder, the half-life is the time needed for the level to fall by half in the phase considered. A low value points to fast loss. For orientation: Cmax means the highest concentration seen after dosing.

Data set [1] addresses T1, Metabotropic glutamate receptor 5 (Rattus norvegicus, UniProt P31424). Nature of the data set: Ability to displace [3H]3-methoxy-5-(pyridin-2-ylethynyl)pyridine from binding to metabotropic glutamate receptor 5 in rat cortical membranes. The class given is cell membranes.
Data set [2] deals with T1, Metabotropic glutamate receptor 5. Kind of data set: In vitro functional activity measured by changes in cytosolic [Ca2+] concentrations against rat metabotropic glutamate receptor 5. A digest of the protocol:
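A cell-based, high-throughput functional assay followed changes in cytosolic Ca2+ concentration by fluorescence detection.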

Data set [3] is filed under the species Rattus norvegicus. Nature of the data set: Ratio of compound levels in brain to that of plasma level was determined. The class given is functional. A digest of the protocol: (§1)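 Sprague–Dawley rats were dosed intraperitoneally at 10 or 3 mg/kg. Drug levels (µM) in brain and plasma were measured 1 h after dosing, and brain/plasma was expressed as a percentage.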

The nature of data set [4]: Oral bioavailability in rat (dose 10 mg/kg p.o.). Type of data set: ADME, organism-based. Conditions: in vivo. The procedure, abridged:
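Rat pharmacokinetics compared oral dosing at 10 mg/kg (n = 3 Sprague–Dawley rats/group) with intravenous dosing at 2 mg/kg (n = 2 rats/group).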

Data set [5] relates to Rattus norvegicus. Kind of data set: Effective dose for maximum occupancy in rat upon oral administration measured 30 min post administration; n = 6 - 7.
Data set [6] can be described thus: Volume of distribution in rat upon intravenous administration at a dose of 2 mg/kg; n = 2. The arrangement: dose 2 mg/kg, route intravenous. The note with it: in vivo. The class given is ADME, organism-based. A digest of the protocol:
(§2)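 Sprague–Dawley rats (n = 2 per group) were given 2 mg/kg by the intravenous route for pharmacokinetic profiling.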

The subject of data set [7] is Rattus norvegicus. Kind of data set: Brain penetration measured by compound levels in brain at a dose of 10 mg/kg upon intraperitoneal after 1 hr. The class given is functional. A digest of the protocol: as §1
Data set [8] can be described thus: Half life in rat upon intravenous administration at a dose of 2 mg/kg; n = 2. The class given is ADME, organism-based. The arrangement: dose 2 mg/kg, route intravenous. The note with it: in vivo. A digest of the protocol:
as §2

Data set [9] can be described thus: Clearance in rat upon intravenous administration at a dose of 2 mg/kg; n = 2. Type of data set: ADME, organism-based. The arrangement: dose 2 mg/kg, route intravenous. The note with it: plasma, read-out: Clp. The procedure, abridged:
as §2

The subject of data set [10] is Rattus norvegicus. Nature of the data set: Brain penetration measured by compound levels in plasma at a dose of 10 mg/kg upon intraperitoneal after 1 hr. The class given is functional, organism-based. The arrangement: dose 10 mg/kg. The procedure, abridged:
as §1

Data set [11] has as its system Rattus norvegicus. Nature of the data set: Effective dose for maximum occupancy in rat upon intraperitoneal administration measured 1 hr post administration; n = 5 - 6. The class given is functional. A digest of the protocol: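 Receptor occupancy was measured in Sprague–Dawley rats (n = 5–6 per group) 1 h after intraperitoneal dosing. ED50 is given in mg/kg ip.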

Data set [12] can be described thus: Maximum concentration in rat upon oral administration at a dose of 10 mg/kg; n = 3. The arrangement: dose 10 mg/kg, route oral. The note with it: in vivo. The class given is ADME, organism-based. A digest of the protocol: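 Sprague–Dawley rats (n = 3 per group) were given 10 mg/kg orally for pharmacokinetic profiling.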
Data set [13] has as its system Rattus norvegicus. Kind of data set: Brain penetration measured by compound levels in plasma at a dose of 3 mg/kg upon intraperitoneal after 1 hr. Type of data set: functional, organism-based. The arrangement: dose 3 mg/kg. The procedure, abridged: as §1
In data set [14] the test system is Rattus norvegicus. Kind of data set: Brain penetration measured by compound levels in brain at a dose of 3 mg/kg upon intraperitoneal after 1 hr. The class given is functional. A digest of the protocol:
as §1

T1 sequence (P31424 whole entry): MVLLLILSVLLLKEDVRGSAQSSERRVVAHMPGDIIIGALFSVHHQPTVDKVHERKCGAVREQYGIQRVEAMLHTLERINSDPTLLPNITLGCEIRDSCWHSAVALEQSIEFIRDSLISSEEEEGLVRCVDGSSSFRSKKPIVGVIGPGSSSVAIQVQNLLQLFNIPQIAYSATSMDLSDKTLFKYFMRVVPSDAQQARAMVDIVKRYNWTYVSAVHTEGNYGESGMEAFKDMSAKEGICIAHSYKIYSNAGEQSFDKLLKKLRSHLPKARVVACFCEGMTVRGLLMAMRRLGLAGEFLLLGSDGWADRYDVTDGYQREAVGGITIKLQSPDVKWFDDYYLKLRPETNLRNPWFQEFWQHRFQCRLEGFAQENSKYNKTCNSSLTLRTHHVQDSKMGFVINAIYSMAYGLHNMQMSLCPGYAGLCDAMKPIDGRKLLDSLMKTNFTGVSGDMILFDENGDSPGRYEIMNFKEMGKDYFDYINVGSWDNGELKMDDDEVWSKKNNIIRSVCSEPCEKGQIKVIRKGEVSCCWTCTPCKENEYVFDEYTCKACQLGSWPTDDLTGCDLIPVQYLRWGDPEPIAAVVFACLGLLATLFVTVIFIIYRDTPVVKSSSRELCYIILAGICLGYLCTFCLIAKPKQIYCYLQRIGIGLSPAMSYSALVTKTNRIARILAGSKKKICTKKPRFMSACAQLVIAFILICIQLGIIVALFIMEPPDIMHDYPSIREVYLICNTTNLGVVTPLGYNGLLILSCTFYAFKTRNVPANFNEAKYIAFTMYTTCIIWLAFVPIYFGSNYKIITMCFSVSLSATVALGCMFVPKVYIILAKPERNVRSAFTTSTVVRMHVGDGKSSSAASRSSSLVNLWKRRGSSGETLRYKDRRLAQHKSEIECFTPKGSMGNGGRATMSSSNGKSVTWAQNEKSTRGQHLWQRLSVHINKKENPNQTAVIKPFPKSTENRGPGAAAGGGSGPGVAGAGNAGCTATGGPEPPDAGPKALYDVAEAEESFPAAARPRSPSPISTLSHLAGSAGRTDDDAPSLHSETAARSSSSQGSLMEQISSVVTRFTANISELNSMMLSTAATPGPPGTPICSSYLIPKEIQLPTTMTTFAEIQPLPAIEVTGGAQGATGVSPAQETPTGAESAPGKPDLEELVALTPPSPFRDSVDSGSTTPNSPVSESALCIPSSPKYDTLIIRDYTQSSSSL

As for `N#Cc1cc(N)cc(-n2nnc(-c3ccccn3)n2)c1`, the Ki in [1] was determined as 95 nM. This molecule registered a half-maximal inhibitory concentration (IC50) in [2] of 308 nM.
For the molecule `N#Cc1cccc(-n2nnc(-c3ccccn3)n2)c1`, the Brain/Plasma in the data set filed under Rattus norvegicus [3] was determined as 150%. This molecule came in with a bioavailability in data set [4] of 100%. For the same molecule, the “Occ ED50” value in the data set on Rattus norvegicus [5] and with Rattus norvegicus [11] was 3 mg/kg in each case. The same molecule gave a Vd in data set [6] of 5 L/kg. Also, the Brain levels in the data set on Rattus norvegicus [7] was found to be 15 µM. This molecule showed a half-life in data set [8] of 6.9 h. The clearance in data set [9] was found to be 33 mL/min/kg. Also, the Plasma levels in the data set on Rattus norvegicus [10] stood at 10 µM. The same molecule showed a 50% inhibitory concentration (IC50) in [2] of 73 nM.
In turn, `N#Cc1cc(OCC2CC2)cc(-n2nnc(-c3ccccn3)n2)c1` returned an inhibitory constant (Ki) in data set [1] of 271 nM. In data set [2], this molecule yielded an IC50 of 975 nM.
In the same order, the values of `N#Cc1cc(OCc2ccccc2)cc(-n2nnc(-c3ccccn3)n2)c1` are greater than 600 nM and greater than 1000 nM.
In the same order, the values of `N#Cc1cc(C#N)cc(-n2nnc(-c3ccccn3)n2)c1` are 18 nM and 34 nM.
The corresponding values for `N#Cc1cc(Cl)cc(-n2nnc(-c3ccccn3)n2)c1` are 26 nM and 7 nM.
Molecule `Cc1cc(C#N)cc(-n2nnc(-c3ccccn3)n2)c1` yielded a Cmax in data set [12] of 800 nM. Besides, the bioavailability in data set [4] worked out at 15%. Further, the distribution volume (Vd) in data set [6] stood at 1.4 L/kg. Besides, the affinity in [1], expressed as Ki, was 7 nM. The molecule further showed a half-life in data set [8] of 0.4 h. The clearance in data set [9] is 50 mL/min/kg. This molecule also returned an IC50 in data set [2] of 6 nM.
In turn, `N#Cc1cc(F)cc(-n2nnc(-c3ncc[nH]3)n2)c1` returned an IC50 in [2] of 47 nM.
Molecule `c1ccc(-c2nnn(-c3cccc(-c4cccnc4)c3)n2)nc1` showed a Ki in data set [1] of 69 nM. Half-maximal inhibition in [2] (IC50) was put at 63 nM.
Consider `N#Cc1cc(-n2nnc(-c3ccccn3)n2)ccc1Cl`, for which, in data set [1], the inhibition constant (Ki) was greater than 600 nM. Besides, half-maximal inhibition in [2] (IC50) required 722 nM.
In [1], `N#Cc1ccc(Cl)c(-n2nnc(-c3ccccn3)n2)c1` showed an inhibition constant Ki greater than 600 nM. The midpoint of inhibition in [2], the IC50, lay at 334 nM.
In data set [2], `N#Cc1cccc(-n2nnc(-c3ncc[nH]3)n2)c1` returned an IC50 of 77 nM. This counts as double-digit nanomolar.
For `N#Cc1cccc(-n2ccc(-c3ccccn3)c2)c1`, in data set [1], the inhibition constant Ki is greater than 600 nM. In addition, in data set [2], the half-maximal inhibitory concentration (IC50) amounted to 190 nM.
In the same order, the values of `COc1cc(C#N)cc(-n2nnc(-c3ccccn3)n2)c1` are 6 nM and 10 nM.
On to `N#Cc1cc(F)cc(-n2ccc(-c3ccccn3)c2)c1`, for which the Ki in data set [1] was found to be 5 nM. In data set [2], the IC50 is 3 nM.
In data set [1], `N#Cc1cc(O)cc(-n2nnc(-c3ccccn3)n2)c1` returned an inhibition constant Ki of 318 nM. The IC50 in data set [2] came to 562 nM.
In the same order, the values of `N#Cc1cc(Oc2cccnc2)cc(-n2nnc(-c3ccccn3)n2)c1` are 16 nM and 15 nM.
The corresponding values for `Clc1cccc(-n2nnc(-c3ccccn3)n2)c1Cl` are greater than 600 nM and 1270 nM.
For the molecule `N#Cc1cc(F)cc(-n2nnc(-c3ccccn3)n2)c1`, in the data set with Rattus norvegicus [13], the Plasma levels worked out at 2.7 µM. Further, in the data set filed under Rattus norvegicus [3], the Brain/Plasma came to 90%. Further, the “Occ ED50” value came out at 3.6 mg/kg with Rattus norvegicus [5] and 1.3 mg/kg in the data set on Rattus norvegicus [11]. In the data set on Rattus norvegicus [14], this molecule registered a Brain levels of 2.4 µM. The half-life in data set [8] was 2.9 h.
`N#Cc1cc(-n2nnc(-c3ccccn3)n2)cc([N+](=O)[O-])c1`: the affinity in data set [1] corresponds to a Ki of 42 nM. In data set [2], this molecule had an IC50 of 42 nM.

Values taken from ChEMBL document CHEMBL1143648, “3-[Substituted]-5-(5-pyridin-2-yl-2H-tetrazol-2-yl)benzonitriles: identification of highly potent and selective metabotropic glutamate subtype 5 receptor antagonists” (Bioorg Med Chem Lett, 2005).
